Measured values as given in article PMC7919753 (ACS chemical biology, 2020).
“And” between values parts separate entries of the source, which are not always exact repeats. Equal entries are not always repeated. Where two headings read alike, the source gives them in different places.

Tests used:
GBM10 spheroids = test: 3-D spheroid viability assay, GBM10; type: cell-based, human; settings: for activity in spheroids (in words): concentration-dependent
GBM43 spheroids [1] = test: 3-D spheroid viability assay, GBM43; type: cell-based, human; settings: for activity in spheroids (in words): concentration-dependent
RACK1 [2] = molecular target: T1, RACK1 (Homo sapiens, UniProt P63244); test: Thermal proteome profiling in GBM43 cells; type: binding; settings: 10 μM, six temperatures 37-60 °C, cutoff ΔTm ≥ 3 °C
Summary of the method: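 GBM43 cells in PBS with protease inhibitors were treated 1 h at 37 °C with 10 µM test compound or DMSO. Fractions of 5 × 10⁶ cells were heated 3 min at 37, 40, 45, 50, 55 or 60 °C, then freeze-thaw lysed and spun at 100,000 × g. Soluble proteins were trypsin-digested and quantified by label-free LC-MS/MS. iBAQ-based melting curves gave ΔTm (treatment − vehicle), with a ≥3.0 cutoff.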

[3] = tested on: brain microvascular endothelial cells (BMECs); test: Matrigel-based tube formation assay; settings: Endothelial cell, 8 h, read-out: IC50 (tube formation)
Summary of the method: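 Primary brain microvascular endothelial cells, 15,000 per well in EGM-2, were seeded on Matrigel pre-solidified 20 min at 37 °C. Test compound was added in DMSO. Tubes were observed every 2 h by brightfield and imaged at 8 h. Total tubule length from six images per treatment was normalised to DMSO. Treatments were compared to DMSO by one-way ANOVA with Dunnett's test.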

[4] = tested on: brain microvascular endothelial cells (BMECs); test: Effect on brain microvascular endothelial cells, 48 h exposure; type: cell-based; settings: Endothelial cell, read-out: IC50 (effect on BMECs)
CD34+ progenitor cells = test: Colony-forming unit; type: cell-based, human; settings: colony formation assay, up to 100 μM, day 14
Summary of the method: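 Purified human umbilical cord blood CD34+ cells were incubated with test compound. They were plated with compound at 2 × 10³ cells per 35 mm dish in MethoCult H4434. Clonogenic progenitor colonies were counted by light microscopy on day 14 after exposure. IC50 came from dose-response curves.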

[5] = Stability in buffer by HPLC; type: physicochemical
Panc198 (Pa20C) = test: PDAC 3-D spheroid model, Panc198; type: cell-based, human; settings: Panc198 PDAC spheroids, concentration-dependent
Summary of the method: (§1)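 TdTomato-transduced PDAC cells, kept under 10 passages, were seeded at 1,000 cells/well in ultralow-adherence plates. Medium held 3% reduced-growth-factor Matrigel and 5% FBS. Spheroids were treated on days 4 and 8, and red fluorescence was read on day 12. Percent viability was taken versus media control (mean ± s.d., n = 3). Relative IC50 came from a four-parameter logistic fit by non-linear least squares.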

Panc10.05 (Pa16C) = test: PDAC 3-D spheroid model, Panc10.05; type: cell-based; settings: Homo sapiens, Panc1005, read-out: IC50 (cell viability)
Summary of the method: as §1

Pa02C = test: PDAC 3-D spheroid model, Pa02C; type: cell-based, human; settings: Pa02C PDAC spheroids, concentration-dependent
Summary of the method: as §1

astrocytes = test: Astrocyte monolayer cell proliferation assay; type: cell-based, human; settings: 2-D monolayer assay, up to 100 μM, 3 days
Summary of the method: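 Primary human fetal astrocytes were seeded at 8 × 10³/well in DMEM with 10% FBS and 1% penicillin/streptomycin. They were incubated 3 days with DMSO or test compound. MTS reagent was then added and incubated 1 h at 37 °C, and absorbance was read at 490 nm. Run in triplicate.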

GAPDH = GAPDH (Homo sapiens, UniProt P04406); test: Cellular thermal shift assay; type: binding; settings: GBM43 cells, concentration-dependent, heated to 45 °C
Summary of the method: (§2)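 GBM43 cells were exposed to varying concentrations of test compound, then heated to 45 °C. Protein remaining soluble was detected with target-specific antibodies. GAPDH was probed as a control for non-specific binding.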

RACK1 [6] = molecular target: T1, RACK1; test: Cellular thermal shift assay; type: binding; settings: GBM43 cells, concentration-dependent, 6 h treatment, heated to 45 °C, vs DMSO
Summary of the method: as §2

SJ-GBM2 spheroids = test: 3-D spheroid viability assay, SJ-GBM2; type: cell-based, human; settings: for activity in spheroids (in words): concentration-dependent
GBM43 spheroids [7] = settings: read-out: IC50 (cell viability); GBM43, standard-of-care comparison; cited from earlier work

Chain of GAPDH (P04406 whole entry): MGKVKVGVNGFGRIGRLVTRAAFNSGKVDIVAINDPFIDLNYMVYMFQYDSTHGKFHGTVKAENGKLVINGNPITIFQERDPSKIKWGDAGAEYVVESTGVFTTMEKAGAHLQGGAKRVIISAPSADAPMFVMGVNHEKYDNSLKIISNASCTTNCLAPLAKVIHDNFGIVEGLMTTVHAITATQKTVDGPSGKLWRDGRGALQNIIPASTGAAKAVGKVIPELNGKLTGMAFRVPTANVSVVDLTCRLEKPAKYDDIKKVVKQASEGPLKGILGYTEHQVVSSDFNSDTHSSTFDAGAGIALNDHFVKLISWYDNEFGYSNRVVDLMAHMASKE

For `O=NN(CCCl)C(=O)NC1CCCCC1` [CCNU, lomustine, reference compound], the “inhibition of cell viability” value (GBM10 spheroids; at 100 μM) was “about 50%” and the “inhibition of cell viability” value (GBM43 spheroids [1]; GBM43 spheroids, at 100 μM) was “about 50%”.

For `COc1cc2c(cc1NC(=O)C1CCC(=O)N1S(=O)(=O)c1ccc(C)cc1)oc1ccccc12` (stereo not shown) [Compound 1, N-(2-Methoxydibenzo[b,d]furan-3-yl)-5-oxo-1-tosylpyrrolidine-2-carboxamide], the “thermal shift of RACK1 (ΔTm)” value (RACK1 [2]) was “significant thermal shift”, the IC50 [3] was roughly 0.1 µM and the IC50 [4] was 3.5 µM. The “effect on cell viability of CD34+ cells” value (CD34+ progenitor cells) was “no effect”, the “stability following incubation in buffer” value [5] was “stable” and the “activity in spheroid model” value (Panc198 (Pa20C)) was “no activity”. The IC50 (Panc10.05 (Pa16C)) was 26 ± 5.9 µM, the “inhibition of cell viability” value (GBM43 spheroids [1]; GBM43 spheroids, single concentration 25 μM) was 90% and the IC50 (GBM43 spheroids [1]; Homo sapiens, 120 h, read-out: IC50 (cell viability)) was 3.7 ± 0.1 µM. The “activity in spheroid model” value (Pa02C) was “no activity”, the “effect on cell viability of astrocytes” value (astrocytes) was “no effect” and the “GAPDH abundance after heating (CETSA)” value (GAPDH) was “no difference in protein abundance”.

For `COc1cc2c(cc1NC(=O)C1CCCN1S(=O)(=O)c1ccc(C)cc1)oc1ccccc12` (stereo not shown) [Compound 22, N-(2-Methoxydibenzo[b,d]furan-3-yl)-1-tosylpyrrolidine-2-carboxamide], the “activity in spheroids (in words)” value (GBM10 spheroids) was “loss of activity”, the “RACK1 abundance after heating (CETSA)” value (RACK1 [6]) was “did not affect protein abundance” and the “activity in spheroids (in words)” value (GBM43 spheroids [1]; GBM43 spheroids) was “loss of activity”.

In the case of `COc1cc2c(cc1NC(=O)C1CCC(=O)N1Cc1ccc(C)cc1)oc1ccccc12` (stereo not shown) [Compound 23, N-(2-Methoxydibenzo[b,d]furan-3-yl)-1-(4-methylbenzyl)-5-oxopyrrolidine-2-carboxamide], the “activity in spheroids (in words)” value (GBM10 spheroids) is reported as “loss of activity” and the “activity in spheroids (in words)” value (GBM43 spheroids [1]; GBM43 spheroids) is reported as “loss of activity”.

With `COc1cc2c(cc1NC(=O)C1CCC(=O)N1)oc1ccccc12` (stereo not shown) [Compound 24, N-(2-Methoxydibenzo[b,d]furan-3-yl)-5-oxopyrrolidine-2-carboxamide] the “activity in spheroids (in words)” value (GBM10 spheroids) was “loss of activity” and the “activity in spheroids (in words)” value (GBM43 spheroids [1]; GBM43 spheroids) was “loss of activity”.

With `COc1cc2c(cc1NC(=O)C1CCC(=O)N1S(=O)(=O)c1ccc(C(F)(F)F)cc1)oc1ccccc12` (stereo not shown) [Compound 25, N-(2-Methoxydibenzo[b,d]furan-3-yl)-5-oxo-1-((4-(trifluoromethyl)phenyl)sulfonyl)pyrrolidine-2-carboxamide] the “fold decrease in IC50 compared to 1” value (GBM10 spheroids) was roughly 10 fold, the “fold decrease in IC50 compared to 1” value (SJ-GBM2 spheroids) was roughly 10 fold and the “fold decrease in IC50 compared to 1” value (GBM43 spheroids [1]; GBM43 spheroids) was roughly 10 fold.

With `COc1cc2c(cc1NC(=O)C1CCC(=O)N1S(=O)(=O)c1ccc(C)cc1)oc1ccc(Cl)cc12` (stereo not shown) [Compound 26, N-(8-Chloro-2-methoxydibenzo[b,d]furan-3-yl)-5-oxo-1-tosylpyrrolidine-2-carboxamide] the “activity in spheroids (in words)” value (GBM10 spheroids) was “no activity”, the “activity in spheroids (in words)” value (SJ-GBM2 spheroids) was “no activity” and the “activity in spheroids (in words)” value (GBM43 spheroids [1]; GBM43 spheroids) was “no activity”.

For `COc1cc2c(cc1NC(=O)C1CCC(=O)N1S(=O)(=O)c1ccc(C)cc1)oc1cc(Cl)ccc12` (stereo not shown) [Compound 27, N-(7-Chloro-2-methoxydibenzo[b,d]furan-3-yl)-5-oxo-1-tosylpyrrolidine-2-carboxamide], the “activity in spheroids (in words)” value (GBM10 spheroids) was “no activity”, the “activity in spheroids (in words)” value (SJ-GBM2 spheroids) was “no activity” and the “activity in spheroids (in words)” value (GBM43 spheroids [1]; GBM43 spheroids) was “no activity”.

For `Cn1nnc2c(C(N)=O)ncn2c1=O` [temozolomide], the IC50 (GBM43 spheroids [7]) is given as 244 µM and ~250 µM.
